≈ marks a conversion by molar mass, not a printed value.
Tested on: HepG2
Assay: Cytotoxicity against human HepG2 cells by MTT assay
Format: functional, cell-based
Outline: (§1)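 Human cancer cell lines obtained from ATCC. Cytotoxicity read by MTT colorimetric method.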

`C=C(CO)[C@@H]1CC[C@@](C)(OO)/C=C/C/C(C)=C/CC/C(C)=C/[C@@H]1O` [CRASSUMOLIDE E] and `C=C1C(=O)O[C@H]2/C=C(\C)C/C=C/[C@@](C)(O)CC/C=C(\C)CC[C@@H]12` [CRASSUMOLIDE F] cannot be ordered by IC50: > 5 µg/mL for the first, > 5 µg/mL for the second.

Going from `C=C1C(=O)O[C@H]2/C=C(\C)CC[C@H](OC(C)=O)[C@@]3(C)CC[C@H](OO3)/C(C)=C\C[C@@H]12` [DENTICULATOLIDE] to `C=C1C(=O)O[C@H]2/C=C(\C)CC/C=C(/C(=O)O)CC/C=C(\C)CC[C@@H]12` [LOBOHEDLEOLIDE], the IC50 rises from 2.4 µg/mL (≈ 6.15 µM) to > 5 µg/mL.

In the case of `COc1cccc2c1C(=O)c1c(O)c3c(c(O)c1C2=O)C[C@@](O)(C(=O)CO)C[C@@H]3O[C@H]1C[C@H](N)[C@H](O)[C@H](C)O1` [DOXORUBICIN], the IC50 is reported as 0.2 µg/mL (≈ 0.368 µM).

Tested on: not listed separately
Assay: Cytotoxicity against human Hep3B cells by MTT assay
Format: functional, cell-based, Hep 3B2
Outline: as §1

`C=C(CO)[C@@H]1CC[C@@](C)(OO)/C=C/C/C(C)=C/CC/C(C)=C/[C@@H]1O` [CRASSUMOLIDE E] and `C=C1C(=O)O[C@H]2/C=C(\C)C/C=C/[C@@](C)(O)CC/C=C(\C)CC[C@@H]12` [CRASSUMOLIDE F] cannot be ordered by IC50: > 5 µg/mL for the first, > 5 µg/mL for the second.

First: C=C1C(=O)O[C@H]2/C=C(\C)CC[C@H](OC(C)=O)[C@@]3(C)CC[C@H](OO3)/C(C)=C\C[C@@H]12 [DENTICULATOLIDE]
Second: C=C1C(=O)O[C@H]2/C=C(\C)CC/C=C(/C(=O)O)CC/C=C(\C)CC[C@@H]12 [LOBOHEDLEOLIDE]
The IC50 of the first is 1.9-fold lower: 2.5 µg/mL (≈ 6.4 µM) for the first, 4.7 µg/mL (≈ 14.2 µM) for the second.

With `COc1cccc2c1C(=O)c1c(O)c3c(c(O)c1C2=O)C[C@@](O)(C(=O)CO)C[C@@H]3O[C@H]1C[C@H](N)[C@H](O)[C@H](C)O1` [DOXORUBICIN] the IC50 was 0.2 µg/mL (≈ 0.368 µM).

Tested on: MDA-MB-231
Assay: Cytotoxicity against human MDA-MB-231 cells by MTT assay
Format: functional, cell-based
Outline: as §1

`C=C(CO)[C@@H]1CC[C@@](C)(OO)/C=C/C/C(C)=C/CC/C(C)=C/[C@@H]1O` [CRASSUMOLIDE E] and `C=C1C(=O)O[C@H]2/C=C(\C)C/C=C/[C@@](C)(O)CC/C=C(\C)CC[C@@H]12` [CRASSUMOLIDE F] cannot be ordered by IC50: > 5 µg/mL for the first, > 5 µg/mL for the second.

Compared with `C=C1C(=O)O[C@H]2/C=C(\C)CC[C@H](OC(C)=O)[C@@]3(C)CC[C@H](OO3)/C(C)=C\C[C@@H]12` [DENTICULATOLIDE], `C=C1C(=O)O[C@H]2/C=C(\C)CC/C=C(/C(=O)O)CC/C=C(\C)CC[C@@H]12` [LOBOHEDLEOLIDE] is higher in IC50: 2 µg/mL (≈ 5.12 µM) for the first, > 5 µg/mL for the second.

`COc1cccc2c1C(=O)c1c(O)c3c(c(O)c1C2=O)C[C@@](O)(C(=O)CO)C[C@@H]3O[C@H]1C[C@H](N)[C@H](O)[C@H](C)O1` [DOXORUBICIN] gave an IC50 of 0.2 µg/mL (≈ 0.368 µM).

Tested on: MCF7
Assay: Cytotoxicity against human MCF7 cells by MTT assay
Format: functional, cell-based
Outline: as §1

`C=C(CO)[C@@H]1CC[C@@](C)(OO)/C=C/C/C(C)=C/CC/C(C)=C/[C@@H]1O` [CRASSUMOLIDE E] and `C=C1C(=O)O[C@H]2/C=C(\C)C/C=C/[C@@](C)(O)CC/C=C(\C)CC[C@@H]12` [CRASSUMOLIDE F] cannot be ordered by IC50: > 5 µg/mL for the first, > 5 µg/mL for the second.

Compared with `C=C1C(=O)O[C@H]2/C=C(\C)CC[C@H](OC(C)=O)[C@@]3(C)CC[C@H](OO3)/C(C)=C\C[C@@H]12` [DENTICULATOLIDE], `C=C1C(=O)O[C@H]2/C=C(\C)CC/C=C(/C(=O)O)CC/C=C(\C)CC[C@@H]12` [LOBOHEDLEOLIDE] is higher in IC50: 2 µg/mL (≈ 5.12 µM) for the first, > 5 µg/mL for the second.

In the case of `COc1cccc2c1C(=O)c1c(O)c3c(c(O)c1C2=O)C[C@@](O)(C(=O)CO)C[C@@H]3O[C@H]1C[C@H](N)[C@H](O)[C@H](C)O1` [DOXORUBICIN], the IC50 is reported as 0.2 µg/mL (≈ 0.368 µM).

Tested on: A549
Assay: Cytotoxicity against human A549 cells by MTT assay
Format: functional, cell-based
Outline: as §1

`C=C(CO)[C@@H]1CC[C@@](C)(OO)/C=C/C/C(C)=C/CC/C(C)=C/[C@@H]1O` [CRASSUMOLIDE E] and `C=C1C(=O)O[C@H]2/C=C(\C)C/C=C/[C@@](C)(O)CC/C=C(\C)CC[C@@H]12` [CRASSUMOLIDE F] cannot be ordered by IC50: > 5 µg/mL for the first, > 5 µg/mL for the second.

Going from `C=C1C(=O)O[C@H]2/C=C(\C)CC[C@H](OC(C)=O)[C@@]3(C)CC[C@H](OO3)/C(C)=C\C[C@@H]12` [DENTICULATOLIDE] to `C=C1C(=O)O[C@H]2/C=C(\C)CC/C=C(/C(=O)O)CC/C=C(\C)CC[C@@H]12` [LOBOHEDLEOLIDE], the IC50 rises from 2.3 µg/mL (≈ 5.89 µM) to 4.6 µg/mL (≈ 13.9 µM) (2-fold).

Tested on: Ca9-22
Assay: Cytotoxicity against human Ca9-22 cells by MTT assay
Format: functional, cell-based
Outline: as §1

`C=C(CO)[C@@H]1CC[C@@](C)(OO)/C=C/C/C(C)=C/CC/C(C)=C/[C@@H]1O` [CRASSUMOLIDE E] and `C=C1C(=O)O[C@H]2/C=C(\C)C/C=C/[C@@](C)(O)CC/C=C(\C)CC[C@@H]12` [CRASSUMOLIDE F] cannot be ordered by IC50: > 5 µg/mL for the first, > 5 µg/mL for the second.

Compared with `C=C1C(=O)O[C@H]2/C=C(\C)CC[C@H](OC(C)=O)[C@@]3(C)CC[C@H](OO3)/C(C)=C\C[C@@H]12` [DENTICULATOLIDE], `C=C1C(=O)O[C@H]2/C=C(\C)CC/C=C(/C(=O)O)CC/C=C(\C)CC[C@@H]12` [LOBOHEDLEOLIDE] is 2.3-fold higher in IC50: 1.2 µg/mL (≈ 3.07 µM) for the first, 2.8 µg/mL (≈ 8.47 µM) for the second.

Compound `COc1cccc2c1C(=O)c1c(O)c3c(c(O)c1C2=O)C[C@@](O)(C(=O)CO)C[C@@H]3O[C@H]1C[C@H](N)[C@H](O)[C@H](C)O1` [DOXORUBICIN] has an IC50 of 0.1 µg/mL (≈ 0.184 µM).

Tested on: RAW264.7
Assay: Antiinflammatory activity in mouse RAW264.7 cells assessed as reduction in LPS-induced iNOS protein level at 10 uM treated 5 mins before LPS challenge by Western blot analysis relative to control
Format: functional
Set-up: scale not given: the % may be the effect or the level left
Outline: (§2)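 Murine RAW 264.7 macrophages kept in DMEM with 10% heat-inactivated FBS at 37 °C, 5% CO2. Compound added 5 min before LPS (0.01 µg/mL), then 16 h incubation. Lysates of equal protein run on SDS-PAGE and blotted. iNOS and COX-2 probed, β-actin used as loading control, ECL detection. Band IOD expressed relative to the LPS-only control. One-way ANOVA with Student-Newman-Keuls test.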

Compared with `O=C(/C=C/c1ccc(O)c(O)c1)OCCc1ccccc1` [CAFFEIC ACID PHENETHYL ESTER], `C=C1C(=O)O[C@H]2/C=C(\C)CC/C=C(/C(=O)O)CC/C=C(\C)CC[C@@H]12` [LOBOHEDLEOLIDE] is higher in Activity: 2.5% for the first, 21.5% for the second.

Work on `C=C1C(=O)O[C@H]2/C=C(\C)CC[C@H](OC(C)=O)[C@@]3(C)CC[C@H](OO3)/C(C)=C\C[C@@H]12` [DENTICULATOLIDE] yielded an Activity of 10.2%.

Tested on: RAW264.7
Assay: Antiinflammatory activity in mouse RAW264.7 cells assessed as reduction in LPS-induced COX2 protein level at 10 uM treated 5 mins before LPS challenge by Western blot analysis relative to control
Format: functional
Set-up: scale not given: the % may be the effect or the level left
Outline: as §2

Compared with `O=C(/C=C/c1ccc(O)c(O)c1)OCCc1ccccc1` [CAFFEIC ACID PHENETHYL ESTER], `C=C1C(=O)O[C@H]2/C=C(\C)CC/C=C(/C(=O)O)CC/C=C(\C)CC[C@@H]12` [LOBOHEDLEOLIDE] is lower in Activity: 67.2% for the first, 39.2% for the second.

Work on `C=C1C(=O)O[C@H]2/C=C(\C)CC[C@H](OC(C)=O)[C@@]3(C)CC[C@H](OO3)/C(C)=C\C[C@@H]12` [DENTICULATOLIDE] yielded an Activity of 34.3%.

From ChEMBL document CHEMBL1154143, “Cytotoxic and anti-inflammatory cembranoids from the soft coral Lobophytum crassum” (J Nat Prod, 2008)
